Experimental data published in PMC9177108 (The Oncologist, 2022).

Key:
[1] = system: patients with recurrent and metastatic nasopharyngeal carcinoma (RM-NPC); test: Safety and tolerability; type: in vivo, human
Method in brief: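 Safety was the primary endpoint, assessed separately in two randomised arms of pretreated RM-NPC patients given test compound 10 mg orally: daily on a 4-week cycle, or 3 weeks on/1 week off. Adverse events were graded by CTCAE version 4.03. The safety set comprised patients who took at least one dose. TEAEs and TRAEs, including those leading to dose reduction, interruption or discontinuation, were tabulated per arm.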

[2] = Plasma pharmacokinetics; type: in vivo, human; settings: for AUC(0-t) / AUC / Vd/F: human, plasma, 10 mg; for AUC(0-t): AUC0-t; for AUC(0-t) / Vd/F: single dose; for AUC: AUCss, multiple dose; for Vd/F: V z/F
Method in brief: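 Test compound was given at 10 mg orally, either continuously daily or 3 weeks on/1 week off. Plasma PK was sampled on cycle 1 day 1 after a single dose for Tmax, Cmax, AUC0-24h, AUC0-t, AUC0-∞, λz, t1/2, CL/F, Vz/F, %AUCex and MRT. After multiple doses, steady-state parameters were Css max/min/avg, Tss,max, AUCss, CLss/F, Vss/F, %Fluctuation and accumulation ratios. […]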

[3] = GeoMean(%CVb), C1D1, continuous arm (n = 5)
[4] = GeoMean(%CVb), C1D1, intermittent arm (n = 4)

CNC(=O)c1cccc2cc(Oc3ccnc4cc(OCC5(N)CC5)c(OC)cc34)ccc12 [Lucitanib]
patients with at least one TEAE ([1]; all patients, both arms): All patients
serious TRAEs ([1]; all patients, both arms): No patients experienced serious TRAEs
patients with Grade ≥3 related TEAEs ([1]; all patients, both arms (7/20)): 35%
TRAE: Hypothyroidism ([1]; continuous arm): 60%
grade ≥3 TRAE: decreased platelet count ([1]; continuous arm): 10%
grade ≥3 TRAE: hypertension ([1]; continuous arm): 30%
grade ≥3 TRAE: increased AST ([1]; continuous arm): 10%
grade ≥3 TRAE: proteinuria ([1]; continuous arm): 20%
patients with at least one treatment-related AE (TRAE) ([1]; continuous arm): One hundred
patients with Grade ≥3 related TEAEs ([1]; continuous arm (5/10)): 50%
patients with Grade ≥3 related TRAEs ([1]; continuous arm (5/10)): 50%
Drug-related AE: Cough ([1]; continuous arm, n = 10): 2 (20.0) n (%)
Drug-related AE: Diarrhea ([1]; continuous arm, n = 10): 3 (30.0) n (%)
Drug-related AE: Epistaxis ([1]; continuous arm, n = 10): 5 (50.0) n (%)
Drug-related AE: Free thyroxine decreased ([1]; continuous arm, n = 10): 3 (30.0) n (%)
Drug-related AE: Hypertension ([1]; continuous arm, n = 10): 10 (100.0) n (%)
Drug-related AE: Hypochloremia ([1]; continuous arm, n = 10): 3 (30.0) n (%)
Drug-related AE: Platelet count decreased ([1]; continuous arm, n = 10): 3 (30.0) n (%)
Drug-related AE: Proteinuria ([1]; continuous arm, n = 10): 10 (100.0) n (%)
Drug-related AE: Skin rash ([1]; continuous arm, n = 10): 3 (30.0) n (%)
Drug-related AE: TSH increased ([1]; continuous arm, n = 10): 3 (30.0) n (%)
Drug-related adverse events: All ([1]; continuous arm, n = 10): 10 (100.0) n (%)
Grade ≥3 TEAE ([1]; continuous arm, n = 10): 5 (50) n (%)
Grade ≥3 TRAE ([1]; continuous arm, n = 10): 5 (50) n (%)
Serious TRAE ([1]; continuous arm, n = 10): 0 n (%)
TRAE lead to dose discontinuation ([1]; continuous arm, n = 10): 0 n (%)
TRAE lead to dose interruption ([1]; continuous arm, n = 10): 5 (50) n (%)
TRAE: Hypothyroidism ([1]; intermittent arm): 50%
grade ≥3 TRAE: decreased platelet count ([1]; intermittent arm): 0%
grade ≥3 TRAE: hypertension ([1]; intermittent arm): 0%
grade ≥3 TRAE: increased AST ([1]; intermittent arm): 0%
grade ≥3 TRAE: proteinuria ([1]; intermittent arm): 0%
patients with at least one treatment-related AE (TRAE) ([1]; intermittent arm): 90%
Drug-related AE: AST increased ([1]; intermittent arm, n = 10): 0 n (%)
Drug-related AE: Backache ([1]; intermittent arm, n = 10): 0 n (%)
Drug-related AE: Cough ([1]; intermittent arm, n = 10): 3 (30.0) n (%)
Drug-related AE: Diarrhea ([1]; intermittent arm, n = 10): 0 n (%)
Drug-related AE: Free thyroxine decreased ([1]; intermittent arm, n = 10): 1 (10.0) n (%)
Drug-related AE: Hypochloremia ([1]; intermittent arm, n = 10): 1 (10.0) n (%)
Drug-related AE: Hypothyroidism ([1]; intermittent arm, n = 10): 5 (50.0) n (%)
Drug-related AE: Platelet count decreased ([1]; intermittent arm, n = 10): 1 (10.0) n (%)
Drug-related AE: Proteinuria ([1]; intermittent arm, n = 10): 5 (50.0) n (%)
Drug-related AE: Serum creatinine (Scr) increased ([1]; intermittent arm, n = 10): 1 (10.0) n (%)
Drug-related AE: Skin rash ([1]; intermittent arm, n = 10): 0 n (%)
Drug-related AE: TSH increased ([1]; intermittent arm, n = 10): 1 (10.0) n (%)
Drug-related AE: Weight loss ([1]; intermittent arm, n = 10): 0 n (%)
Grade ≥3 TEAE ([1]; intermittent arm, n = 10): 2 (20) n (%)
Grade ≥3 TRAE ([1]; intermittent arm, n = 10): 0 n (%)
Serious TRAE ([1]; intermittent arm, n = 10): 0 n (%)
TRAE lead to dose discontinuation ([1]; intermittent arm, n = 10): 1 (10) n (%)
TRAE lead to dose interruption ([1]; intermittent arm, n = 10): 2 (20) n (%)
TRAE lead to dose reduction ([1]; intermittent arm, n = 10): 0 n (%)
time at which steady state is reached (trough levels) ([2]; 10 mg p.o. once daily): ≤ 15 days
AUC(0-t) [2, 3]: 2.37 µg·h/mL
AUC(0-t) [2, 4]: 2.72 µg·h/mL
AUC ([2]; GeoMean(%CVb), C1D15, continuous arm (n=5)): 6.17 µg·h/mL
AUC ([2]; GeoMean(%CVb), C1D15, intermittent arm (n=4)): 9.16 µg·h/mL
AUC ([2]; Mean ± SD, C1D15, continuous arm (n=5)): 6.67 ± 2.63 µg·h/mL
AUC ([2]; Mean ± SD, C1D15, intermittent arm (n=4)): 9.68 ± 3.71 µg·h/mL
Vd/F [2, 3]: 68 L
Vd/F [2, 4]: 58.1 L
Vd/F ([2]; Mean ± SD, C1D1, continuous arm (n = 5)): 75.2 ± 40.2 L
Vd/F ([2]; Mean ± SD, C1D1, intermittent arm (n = 4)): 60.8 ± 19.8 L
